The target of experiment [1] is T1, Growth hormone secretagogue receptor type 1 (Homo sapiens, UniProt Q92847). As to the kind of experiment: Ability to inhibit ghrelin induced increase in intracellular [Ca2+] in CHO-K cells was determined by FLIPR assay. It is filed as functional, cell-based. In outline:
(§1)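 Antagonist mode in CHO-K cells stably expressing human GHS-R, grown to confluency overnight. Cells were loaded with Fluo-4 AM plus probenecid in DPBS for 1–3h in the dark at room temperature, then washed. Compound was added in 0.1% BSA/4% DMSO DPBS and read for 3min. Ghrelin was then added and read a further 3min at ex 488/em 520nm. IC50 from sigmoidal fit.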

Experiment [2] addresses T1, Growth hormone secretagogue receptor type 1. Kind of experiment: Ability to displace [125I]ghrelin from cloned human GHS-R expressed in CHO-K cells was determined (Kd of ghrelin is 0.4 nM). It is filed as cell-based.
Experiment [3] has the same target. Kind of experiment: Binding affinity to displace [125I]ghrelin from cloned human GHS-R expressed in CHO-K cells was determined (Kd of ghrelin is 0.4 nM). It counts as cell-based.
For experiment [4] the target is unchanged. As to the kind of experiment: Ability to inhibit ghrelin induced increase in intracellular [Ca2+] in CHO-K cells. It is filed as functional, cell-based. The method, boiled down: as §1
Experiment [5] addresses Growth hormone secretagogue receptor type 1 (Mus musculus, UniProt Q99P50). As to the kind of experiment: Inhibitory concentration against mouse Growth hormone secretagogue receptor.
Experiment [6] addresses Growth hormone secretagogue receptor type 1 (Rattus norvegicus, UniProt O08725). Kind of experiment: Inhibitory concentration against rat Growth hormone secretagogue receptor.

Each structure is given as a SMILES string.

T1 sequence (Q92847 whole entry): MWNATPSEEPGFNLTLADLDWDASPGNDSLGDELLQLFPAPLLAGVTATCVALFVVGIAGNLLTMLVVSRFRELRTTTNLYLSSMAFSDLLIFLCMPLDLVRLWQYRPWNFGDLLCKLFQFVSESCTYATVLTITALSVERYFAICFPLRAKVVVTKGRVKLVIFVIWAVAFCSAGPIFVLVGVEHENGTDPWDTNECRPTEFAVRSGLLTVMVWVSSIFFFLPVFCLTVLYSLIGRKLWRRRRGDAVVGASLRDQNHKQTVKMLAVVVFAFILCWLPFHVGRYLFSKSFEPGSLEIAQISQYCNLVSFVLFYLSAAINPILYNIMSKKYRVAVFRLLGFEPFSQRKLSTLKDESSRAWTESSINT
Sequence of Growth hormone secretagogue receptor type 1 (Rattus norvegicus, UniProt O08725) (O08725 whole entry): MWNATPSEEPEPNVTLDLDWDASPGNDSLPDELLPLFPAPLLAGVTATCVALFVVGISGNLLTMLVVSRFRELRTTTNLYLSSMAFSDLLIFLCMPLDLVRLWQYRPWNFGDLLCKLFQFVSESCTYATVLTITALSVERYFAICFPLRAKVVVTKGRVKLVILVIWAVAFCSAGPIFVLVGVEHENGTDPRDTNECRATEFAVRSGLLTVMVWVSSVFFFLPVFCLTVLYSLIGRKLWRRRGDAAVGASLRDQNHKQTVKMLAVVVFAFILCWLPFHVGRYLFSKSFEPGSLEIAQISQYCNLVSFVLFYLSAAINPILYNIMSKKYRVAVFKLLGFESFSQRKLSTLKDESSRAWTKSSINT
Sequence of Growth hormone secretagogue receptor type 1 (Mus musculus, UniProt Q99P50) (Q99P50 whole entry): as the sequence (O08725 whole entry) above, with P30S, A249S counted along it

Take `CCN(CC)c1ccc(NC(=O)c2c(-c3c(Cl)cccc3Cl)noc2CCc2ccccc2OC)cc1`: the concentration for half-maximal inhibition (IC50) – broadly, the point on the concentration scale where inhibition reaches its midpoint – in experiment [1] came out at 714 nM; in experiment [2], 389 nM.
The matching figures for `CCN(CC)c1ccc(NC(=O)c2c(-c3c(Cl)cccc3Cl)noc2CCC2CCCCO2)cc1` (configuration not stated): 102 nM and 39 nM.
For `CCN(CC)c1ccc(NC(=O)c2c(-c3c(Cl)cccc3Cl)noc2CCc2cccc3c2OCO3)cc1`, the IC50 in experiment [1] amounted to 564 nM; in experiment [2] it was 162 nM.
On the same counts, the results for `CCN(CC)c1ccc(NC(=O)c2c(-c3c(Cl)cccc3Cl)noc2CCC2CCCO2)cc1` (configuration not stated) are 57 nM and 57 nM.
With `CCN(CC)c1ccc(NC(=O)c2c(-c3c(Cl)cccc3Cl)noc2CCN2CCCC2=O)cc1`, the IC50 in experiment [1] and in experiment [2] was 18 nM in each case.
As for `CCN(CC)c1ccc(NC(=O)c2c(-c3c(Cl)cccc3Cl)noc2CCOC)cc1`, the 50% inhibitory concentration (IC50) came out at 115 nM in experiment [1] and 110 nM in experiment [2].
In the case of `CCN(CC)c1ccc(NC(=O)c2c(-c3c(Cl)cccc3Cl)noc2C)cc1`, the values for the IC50 in experiment [1] and in experiment [3] were 180 nM and 130 nM, respectively.
For the compound `CCN(CC)[C@H]1CC[C@H](NC(=O)c2c(-c3c(Cl)cccc3Cl)noc2CCC2OCCCO2)CC1`, the IC50 in experiment [2] was found to be 87 nM; in experiment [4] it was 3 nM.
In the case of `CCN(CC)[C@H]1CC[C@H](NC(=O)c2c(-c3c(Cl)cccc3Cl)noc2CCN2CCCCC2=O)CC1`, the results for the 50% inhibitory concentration (IC50) in experiment [1] and in experiment [2] were 190 nM and 139 nM, respectively.
Take `CCN(CC)c1ccc(NC(=O)c2c(-c3c(Cl)cccc3Cl)noc2C(C)C)cc1`: the IC50 in experiment [1] turned out to be 861 nM; in experiment [2] it was 150 nM.
Regarding `CCN(CC)[C@H]1CC[C@H](NC(=O)c2c(-c3c(Cl)cccc3Cl)noc2CCc2ccc3c(c2)OCO3)CC1`, the IC50 in experiment [1] came to 54 nM; in experiment [5], 7 nM; in experiment [2] it was 32 nM; in experiment [6] it was 12 nM.
Regarding `CCN(CC)c1ccc(NC(=O)c2c(-c3c(Cl)cccc3Cl)noc2CCC2OCCO2)cc1`, the 50% inhibitory concentration (IC50) in experiment [1] was found to be 56 nM; in experiment [2], 25 nM.
The matching figures for `CCN(CC)c1ccc(NC(=O)c2c(-c3c(Cl)cccc3Cl)noc2CCN(C)C(C)=O)cc1`: 19 nM and 34 nM.
On to `CCN(CC)c1ccc(NC(=O)c2c(-c3c(Cl)cccc3Cl)noc2CCC2CCOCC2)cc1`, for which the figures for the IC50 in experiment [1] and in experiment [2] were 146 nM and 29 nM, respectively.
On to `CCN(CC)c1ccc(NC(=O)c2c(-c3c(Cl)cccc3Cl)noc2CCN2CCCCC2=O)cc1`, for which the half-maximal inhibitory concentration (IC50) stood at 8 nM in experiment [1] and 9 nM in experiment [2].
The matching figures for `CCN(CC)c1ccc(NC(=O)c2c(-c3c(Cl)cccc3Cl)noc2CCN2CCN(C)C2=O)cc1`: 10 nM and 21 nM.
The matching figures for `CCN(CC)[C@H]1CC[C@H](NC(=O)c2c(-c3c(Cl)cccc3Cl)noc2C)CC1`: 57 nM and 53 nM.
Regarding `CCN(CC)[C@H]1CC[C@H](NC(=O)c2c(-c3c(Cl)cccc3Cl)noc2CCC2CCCO2)CC1` (some centres not stated), the results for the IC50 in experiment [1] and in experiment [2] were 103 nM and 194 nM, respectively.
Turning to `CCN(CC)c1ccc(NC(=O)c2c(-c3c(Cl)cccc3Cl)noc2CCN2C(=O)CCC2(C)C)cc1`, the results for the IC50 in experiment [1] and in experiment [2] were 15 nM and 39 nM, respectively.
Take `CCN(CC)c1ccc(NC(=O)c2c(-c3c(Cl)cccc3Cl)noc2CCc2ccc3c(c2)OCO3)cc1`: the values for the 50% inhibitory concentration (IC50) in experiment [1] and in experiment [2] were 93 nM and 47 nM, respectively.
Regarding `CCCc1onc(-c2c(Cl)cccc2Cl)c1C(=O)Nc1ccc(N(CC)CC)cc1`, the 50% inhibitory concentration (IC50) in experiment [1] came to 492 nM; in experiment [2], 131 nM.
With `CCN(CC)c1ccc(NC(=O)c2c(-c3c(Cl)cccc3Cl)noc2CCCO)cc1`, the IC50 was 308 nM in experiment [1] and 132 nM in experiment [2].
As to `CCN(CC)c1ccc(NC(=O)c2c(-c3c(Cl)cccc3Cl)noc2CCC2OCCCO2)cc1`, the IC50 stood at 19 nM in experiment [1] and 6 nM in experiment [2].
The matching figures for `CCc1onc(-c2c(Cl)cccc2Cl)c1C(=O)Nc1ccc(N(CC)CC)cc1`: 319 nM and 147 nM.
Consider `CCN(CC)c1ccc(NC(=O)c2c(-c3c(Cl)cccc3Cl)noc2CN2CCCC2=O)cc1`, for which the IC50 in experiment [1] amounted to 98 nM; in experiment [2], 122 nM.

For the origin of these results see ChEMBL document CHEMBL1137912, “Novel isoxazole carboxamides as growth hormone secretagogue receptor (GHS-R) antagonists” (Bioorg Med Chem Lett, 2004).
